As a reminder, the inhibition is the drop in the measured response relative to a control, in per cent. One may read the IC50 as the concentration at which inhibition is half-maximal.

Results on 50 compounds are retold here after ChEMBL document CHEMBL4265950, “Discovery of furyl/thienyl β-carboline derivatives as potent and selective PDE5 inhibitors with excellent vasorelaxant effect” (Eur J Med Chem, 2018).

Assay [1] has as its target T1, cGMP-specific 3',5'-cyclic phosphodiesterase (Homo sapiens, UniProt O76074). In words: Inhibition of full length recombinant human N-terminal GST-tagged PDE5A1 expressed in baculovirus infected sf9 cells at 100 nM using FAM-cyclic-3',5-GMP as substrate after 1 hr by fluorescence polarization assay relative to control. A digest of the protocol: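 Single-point test at 100 nM, reported as percent inhibition. Human PDE5 at 15 ng/mL with 100 nM FAM-cGMP in MOPS pH 7.5 buffer (MgCl2, EDTA, BSA, DTT), 1% DMSO final, 60 min at 25 °C. Binding agent added for 1 h, then fluorescence polarization read at […] nm.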
Background: Polarisation of emitted light reports the rotation of a fluorescent probe.

Assay [2] deals with Dual specificity calcium/calmodulin-dependent 3',5'-cyclic nucleotide phosphodiesterase 1A (Homo sapiens, UniProt P54750). In words: Inhibition of full length recombinant human N-terminal GST-tagged PDE1A expressed in baculovirus infected sf9 cells using FAM-cyclic-3',5-AMP as substrate after 1 hr by fluorescence polarization assay. A digest of the protocol: (§1)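 Fluorescence polarization assay run at 25 °C for 60 min in 40 mM MOPS pH 7.5, 0.5 mM EDTA, 15 mM MgCl2, 0.15 mg/mL BSA, 1 mM DTT, 0.05% ProClin 200. Contained 15 ng/mL PDE isoform and 100 nM FAM-cGMP or FAM-cAMP according to isoform, with 1% DMSO final. Binding agent added for 1 h at 25 °C; read at […] nm. IC50 from normalized nonlinear dose-response fit.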

The species entered for assay [3] is Homo sapiens. In words: Selectivity index, ratio of IC50 for inhibition of full length recombinant human N-terminal GST-tagged PDE11A4 expressed in baculovirus infected sf9 cells to IC50 for inhibition of full length recombinant human N-terminal GST-tagged PDE5A1 expressed in baculovirus infected sf9 cells.
Assay [4] addresses cGMP-inhibited 3',5'-cyclic phosphodiesterase 3B (Homo sapiens, UniProt Q13370). The assay can be described thus: Inhibition of recombinant human N-terminal GST-tagged PDE3B (592 to end residues) expressed in baculovirus infected sf9 cells using FAM-cyclic-3',5-AMP as substrate after 1 hr by fluorescence polarization assay. A digest of the protocol: as §1
Assay [5] addresses T1, cGMP-specific 3',5'-cyclic phosphodiesterase. The assay can be described thus: Inhibition of full length recombinant human N-terminal GST-tagged PDE5A1 expressed in baculovirus infected sf9 cells using FAM-cyclic-3',5-GMP as substrate after 1 hr by fluorescence polarization assay.
Assay [6] has as its target Cone cGMP-specific 3',5'-cyclic phosphodiesterase subunit alpha' (Homo sapiens, UniProt P51160). In words: Inhibition of full length recombinant human N-terminal GST-tagged PDE6C expressed in baculovirus infected sf9 cells using […] as substrate after 1 hr by fluorescence polarization assay.
Assay [7] has as its target Dual 3',5'-cyclic-AMP and -GMP phosphodiesterase 11A (Homo sapiens, UniProt Q9HCR9). The assay can be described thus: Inhibition of full length recombinant human N-terminal GST-tagged PDE11A4 expressed in baculovirus infected sf9 cells using FAM-cyclic-3',5-AMP as substrate after 1 hr by fluorescence polarization assay.
The species named for assay [8] is Homo sapiens. The assay can be described thus: Selectivity index, ratio of IC50 for inhibition of full length recombinant human N-terminal GST-tagged PDE6C expressed in baculovirus infected sf9 cells to IC50 for inhibition of full length recombinant human N-terminal GST-tagged PDE5A1 expressed in baculovirus infected sf9 cells.
Assay [9] addresses 3',5'-cyclic-AMP phosphodiesterase 4A (Homo sapiens, UniProt P27815). In words: Inhibition of full length recombinant human N-terminal GST-tagged PDE4A1A expressed in baculovirus infected sf9 cells using FAM-cyclic-3',5-AMP as substrate after 1 hr by fluorescence polarization assay.
In assay [10] the target is cGMP-dependent 3',5'-cyclic phosphodiesterase (Homo sapiens, UniProt O00408). In words: Inhibition of recombinant human N-terminal FLAG-tagged PDE2A (2 to 941 residues) expressed in baculovirus infected sf9 cells using FAM-cyclic-3',5-AMP as substrate after 1 hr by fluorescence polarization assay. A digest of the protocol: as §1

Each structure is given as a SMILES string.

Chain of Cone cGMP-specific 3',5'-cyclic phosphodiesterase subunit alpha' (P51160 whole entry): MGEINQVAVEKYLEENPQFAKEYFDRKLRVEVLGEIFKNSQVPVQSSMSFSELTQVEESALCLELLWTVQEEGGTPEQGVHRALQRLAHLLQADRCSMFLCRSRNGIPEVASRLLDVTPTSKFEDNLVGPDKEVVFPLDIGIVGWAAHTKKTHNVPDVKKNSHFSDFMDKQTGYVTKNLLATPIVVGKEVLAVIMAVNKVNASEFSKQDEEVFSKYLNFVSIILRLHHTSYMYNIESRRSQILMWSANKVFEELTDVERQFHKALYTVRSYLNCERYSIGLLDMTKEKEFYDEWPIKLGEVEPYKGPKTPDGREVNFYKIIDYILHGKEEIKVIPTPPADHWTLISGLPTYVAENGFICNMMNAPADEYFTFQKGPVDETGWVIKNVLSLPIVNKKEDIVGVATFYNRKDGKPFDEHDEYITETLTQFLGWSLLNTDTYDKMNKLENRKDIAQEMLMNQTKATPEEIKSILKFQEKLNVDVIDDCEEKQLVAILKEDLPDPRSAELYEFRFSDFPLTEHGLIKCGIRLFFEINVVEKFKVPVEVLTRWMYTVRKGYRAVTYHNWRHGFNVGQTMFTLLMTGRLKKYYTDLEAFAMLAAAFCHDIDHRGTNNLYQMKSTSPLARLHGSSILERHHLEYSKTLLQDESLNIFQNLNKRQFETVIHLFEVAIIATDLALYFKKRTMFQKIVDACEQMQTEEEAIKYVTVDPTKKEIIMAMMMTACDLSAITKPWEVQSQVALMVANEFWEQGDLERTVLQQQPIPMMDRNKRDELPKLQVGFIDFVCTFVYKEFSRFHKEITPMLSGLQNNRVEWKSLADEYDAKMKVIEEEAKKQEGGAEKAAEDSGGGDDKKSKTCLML
Chain of Dual 3',5'-cyclic-AMP and -GMP phosphodiesterase 11A (Q9HCR9 whole entry): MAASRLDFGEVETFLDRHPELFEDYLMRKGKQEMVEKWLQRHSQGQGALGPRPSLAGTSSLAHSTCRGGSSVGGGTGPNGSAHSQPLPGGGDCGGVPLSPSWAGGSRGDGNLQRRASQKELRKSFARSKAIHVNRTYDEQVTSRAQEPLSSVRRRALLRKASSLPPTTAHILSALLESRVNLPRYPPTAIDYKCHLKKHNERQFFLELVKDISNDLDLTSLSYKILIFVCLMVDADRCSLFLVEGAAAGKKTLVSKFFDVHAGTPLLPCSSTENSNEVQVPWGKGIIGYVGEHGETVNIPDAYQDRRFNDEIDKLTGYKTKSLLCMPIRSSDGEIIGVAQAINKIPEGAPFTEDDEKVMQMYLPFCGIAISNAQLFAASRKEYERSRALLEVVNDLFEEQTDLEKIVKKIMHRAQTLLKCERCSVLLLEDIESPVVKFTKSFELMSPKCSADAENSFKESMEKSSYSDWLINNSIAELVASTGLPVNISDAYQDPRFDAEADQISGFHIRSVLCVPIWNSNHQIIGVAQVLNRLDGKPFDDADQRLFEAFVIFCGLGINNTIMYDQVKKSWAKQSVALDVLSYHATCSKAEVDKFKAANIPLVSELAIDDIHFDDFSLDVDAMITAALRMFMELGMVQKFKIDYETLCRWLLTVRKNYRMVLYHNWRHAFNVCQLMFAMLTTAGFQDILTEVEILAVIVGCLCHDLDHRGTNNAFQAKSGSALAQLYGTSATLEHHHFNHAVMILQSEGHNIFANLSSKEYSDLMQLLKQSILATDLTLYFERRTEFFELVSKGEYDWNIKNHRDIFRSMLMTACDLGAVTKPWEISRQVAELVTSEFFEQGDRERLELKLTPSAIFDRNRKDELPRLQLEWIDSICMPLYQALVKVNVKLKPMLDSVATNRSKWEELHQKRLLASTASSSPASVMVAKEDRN
Chain of cGMP-inhibited 3',5'-cyclic phosphodiesterase 3B (Q13370 whole entry): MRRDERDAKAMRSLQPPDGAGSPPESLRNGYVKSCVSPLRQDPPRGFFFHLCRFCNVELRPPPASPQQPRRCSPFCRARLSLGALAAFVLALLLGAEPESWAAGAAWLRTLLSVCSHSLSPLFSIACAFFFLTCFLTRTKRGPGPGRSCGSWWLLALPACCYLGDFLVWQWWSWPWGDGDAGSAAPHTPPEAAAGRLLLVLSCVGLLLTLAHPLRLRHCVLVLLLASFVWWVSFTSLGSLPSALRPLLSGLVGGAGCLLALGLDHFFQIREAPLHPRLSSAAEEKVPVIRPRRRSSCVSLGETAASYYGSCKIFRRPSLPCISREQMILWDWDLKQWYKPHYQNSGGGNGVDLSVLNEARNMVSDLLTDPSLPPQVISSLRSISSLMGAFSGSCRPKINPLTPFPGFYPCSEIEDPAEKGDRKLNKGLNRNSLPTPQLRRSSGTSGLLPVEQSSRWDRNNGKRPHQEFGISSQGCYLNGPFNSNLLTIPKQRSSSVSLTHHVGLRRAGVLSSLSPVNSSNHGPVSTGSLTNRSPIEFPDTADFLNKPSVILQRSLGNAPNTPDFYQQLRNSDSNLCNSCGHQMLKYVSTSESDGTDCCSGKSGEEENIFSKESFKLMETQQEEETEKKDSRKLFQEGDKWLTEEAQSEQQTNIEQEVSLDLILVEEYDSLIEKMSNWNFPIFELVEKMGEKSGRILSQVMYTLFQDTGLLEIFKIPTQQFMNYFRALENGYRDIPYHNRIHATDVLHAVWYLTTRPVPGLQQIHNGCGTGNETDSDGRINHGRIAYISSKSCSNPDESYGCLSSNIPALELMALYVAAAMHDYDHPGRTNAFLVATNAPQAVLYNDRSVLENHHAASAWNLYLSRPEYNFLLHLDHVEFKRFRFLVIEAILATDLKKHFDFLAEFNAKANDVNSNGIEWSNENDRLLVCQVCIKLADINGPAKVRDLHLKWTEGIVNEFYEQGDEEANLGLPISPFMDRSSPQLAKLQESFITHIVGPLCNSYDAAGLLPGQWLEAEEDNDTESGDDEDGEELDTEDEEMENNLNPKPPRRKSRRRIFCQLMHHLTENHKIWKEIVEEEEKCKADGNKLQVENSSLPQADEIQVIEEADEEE
Chain of cGMP-dependent 3',5'-cyclic phosphodiesterase (O00408 whole entry, the tested form may be a part): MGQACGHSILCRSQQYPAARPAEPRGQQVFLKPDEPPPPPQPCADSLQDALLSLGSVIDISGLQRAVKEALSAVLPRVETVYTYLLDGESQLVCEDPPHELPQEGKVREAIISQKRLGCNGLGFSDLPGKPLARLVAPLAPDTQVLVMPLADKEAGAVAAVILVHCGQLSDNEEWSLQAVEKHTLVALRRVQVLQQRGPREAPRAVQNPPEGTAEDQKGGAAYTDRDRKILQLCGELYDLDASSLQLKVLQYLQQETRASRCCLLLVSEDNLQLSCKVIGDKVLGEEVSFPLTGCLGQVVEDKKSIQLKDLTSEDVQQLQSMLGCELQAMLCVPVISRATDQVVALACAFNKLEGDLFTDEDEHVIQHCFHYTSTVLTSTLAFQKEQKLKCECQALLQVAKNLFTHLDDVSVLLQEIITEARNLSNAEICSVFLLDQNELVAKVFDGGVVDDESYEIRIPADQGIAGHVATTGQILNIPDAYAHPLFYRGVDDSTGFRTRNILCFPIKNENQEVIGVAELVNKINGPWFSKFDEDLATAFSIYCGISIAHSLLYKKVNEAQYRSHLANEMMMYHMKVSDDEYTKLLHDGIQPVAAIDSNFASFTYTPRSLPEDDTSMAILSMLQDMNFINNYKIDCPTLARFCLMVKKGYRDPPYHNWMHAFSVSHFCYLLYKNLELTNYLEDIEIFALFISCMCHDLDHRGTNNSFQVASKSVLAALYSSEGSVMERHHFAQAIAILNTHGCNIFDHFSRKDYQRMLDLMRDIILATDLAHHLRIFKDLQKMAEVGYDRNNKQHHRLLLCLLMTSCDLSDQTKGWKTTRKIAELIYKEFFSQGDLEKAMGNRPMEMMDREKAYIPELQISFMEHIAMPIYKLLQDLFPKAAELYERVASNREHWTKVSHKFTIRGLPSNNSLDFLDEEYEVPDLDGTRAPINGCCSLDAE
Chain of 3',5'-cyclic-AMP phosphodiesterase 4A (P27815 whole entry, the tested form may be a part): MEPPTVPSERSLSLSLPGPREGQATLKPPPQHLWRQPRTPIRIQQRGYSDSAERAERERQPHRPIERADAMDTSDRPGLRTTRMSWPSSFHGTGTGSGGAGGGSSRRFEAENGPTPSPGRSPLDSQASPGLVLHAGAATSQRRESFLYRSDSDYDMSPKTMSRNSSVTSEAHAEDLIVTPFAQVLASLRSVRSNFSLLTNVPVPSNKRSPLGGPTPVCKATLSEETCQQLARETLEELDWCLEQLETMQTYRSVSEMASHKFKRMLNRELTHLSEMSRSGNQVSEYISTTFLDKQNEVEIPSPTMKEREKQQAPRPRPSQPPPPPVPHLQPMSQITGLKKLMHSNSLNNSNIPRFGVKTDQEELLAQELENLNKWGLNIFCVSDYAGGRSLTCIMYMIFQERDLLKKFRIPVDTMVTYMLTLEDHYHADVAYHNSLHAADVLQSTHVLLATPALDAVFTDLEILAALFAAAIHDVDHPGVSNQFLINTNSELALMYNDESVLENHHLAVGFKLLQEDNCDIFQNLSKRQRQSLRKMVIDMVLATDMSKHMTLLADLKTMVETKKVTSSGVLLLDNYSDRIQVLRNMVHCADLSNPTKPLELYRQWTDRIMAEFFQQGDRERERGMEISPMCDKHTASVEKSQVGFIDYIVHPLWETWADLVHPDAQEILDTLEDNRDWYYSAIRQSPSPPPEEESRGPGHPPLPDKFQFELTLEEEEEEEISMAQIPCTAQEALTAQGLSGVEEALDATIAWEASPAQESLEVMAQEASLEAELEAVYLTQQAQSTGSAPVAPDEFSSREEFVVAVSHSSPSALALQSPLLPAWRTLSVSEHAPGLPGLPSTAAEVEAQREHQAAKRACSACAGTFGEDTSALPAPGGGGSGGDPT

As to `CCc1ccc(C(=O)c2[nH]c3ccccc3c2CCNc2ncc(-c3ccc(OC)c(OC)c3)cn2)o1`, the inhibition in assay [1] was 29.1%.

As to `Cc1ccc(C2c3[nH]c4ccccc4c3CCN2c2ccc(-c3ccccn3)cn2)o1` (centres undefined), in assay [1], the inhibition amounted to 23.2%.

As to `CCc1ccc(C(=O)c2[nH]c3ccccc3c2CCNc2ncc(-c3ccc(OC)c(OC)c3)cn2)s1`, in assay [1], the inhibition is 24.7%.

As for `CCCCN1C(=O)[C@@H]2Cc3c([nH]c4ccccc34)[C@@H](c3ccc(CC)s3)N2C1=O`, the IC50 was more than 20000 nM in assay [2]; more than 20000 nM in [4]; 30.3 nM in assay [5]; 107 nM in assay [6]; more than 1000 nM in assay [7]; more than 10000 nM in [9]. For the same compound, the half-inhibitory concentration (IC50) in [10] was more than 20000 nM. The figures for the Ratio IC50 in the assay filed under Homo sapiens [3] and in the assay filed under Homo sapiens [8] were more than 33 and 4, respectively. The inhibition in [1] stood at 79.4%.

On to `Cc1ccsc1[C@@H]1c2[nH]c3ccccc3c2C[C@@H]2C(=O)N(C)CC(=O)N12`, for which the inhibition in assay [1] was found to be 66.7%. The IC50 in [5] was 50.2 nM.

For the compound `O=C(c1cc2ccccc2o1)c1[nH]c2ccccc2c1CCNc1ccc(-c2ccccn2)cn1`, the inhibition in assay [1] is 17.7%.

For `CCc1ccc(C2c3[nH]c4ccccc4c3C(=O)CN2c2ncc(-c3ccc(OC)c(OC)c3)cn2)s1` (centres undefined), the Ratio IC50 in the assay filed under Homo sapiens [3] was 4; in the assay filed under Homo sapiens [8] it was 6. Further, the inhibition in assay [1] was 69.4%. The figures for the IC50 in assay [5], in [6] and in [7] were 39.7 nM, 253 nM and 153 nM, respectively.

Turning to `Cc1ccsc1[C@H]1c2[nH]c3ccccc3c2C[C@@H]2C(=O)N(C)CC(=O)N12`, in assay [1], the inhibition came out at 57.4%. Moreover, the concentration for half-maximal inhibition (IC50) in [5] came to 97.5 nM.

For `CCc1ccc(C(=O)c2[nH]c3ccccc3c2C[C@@H]2NC(=O)N(CC)C2=O)s1`, in [1], the inhibition was 27.3%.

For `c1ccc(-c2ccc(N3CCc4c([nH]c5ccccc45)C3c3cc4ccccc4o3)nc2)nc1` (centres undefined), the inhibition in assay [1] came to 15.2%.

As to `Cc1ccc(C(=O)c2[nH]c3ccccc3c2CCNc2ccc(-c3ccccn3)cn2)s1`, the inhibition in assay [1] is 20.4%.

`CCCCN1C(=O)[C@@H]2Cc3c([nH]c4ccccc34)[C@H](c3ccc(CC)s3)N2C1=O`: the inhibition in assay [1] is 35.9%.

Regarding `CCc1ccc([C@H]2c3[nH]c4ccccc4c3C[C@H]3C(=O)N(C)CC(=O)N23)o1`, in assay [1], the inhibition was 69%. Besides, in [5], the IC50 worked out at 56.4 nM.

With `CCc1ccc([C@H]2c3[nH]c4ccccc4c3C[C@H]3C(=O)N(C)CC(=O)N23)s1`, the IC50 in [2] was more than 20000 nM; in assay [4] it was more than 20000 nM; in assay [5] it was 19.9 nM; in assay [6], more than 1000 nM; in assay [7], more than 1000 nM; in [9], more than 10000 nM. In addition, in assay [10], the IC50 is more than 20000 nM. For the same compound, the Ratio IC50 in the assay filed under Homo sapiens [3] and in the assay listed under Homo sapiens [8] was more than 50 each time. In addition, in assay [1], the inhibition worked out at 86.7%.

In the case of `CN1CC(=O)N2[C@@H](c3ccc(Br)s3)c3[nH]c4ccccc4c3C[C@@H]2C1=O`, the inhibition in [1] was 39.8%.

Take `CCc1ccc(C(=O)c2[nH]c3ccccc3c2C[C@@H]2NC(=O)CN(C)C2=O)s1`: in assay [1], the inhibition came out at 23.3%.

`Cc1ccc(C2c3[nH]c4ccccc4c3CCN2c2ccc(-c3ccccn3)cn2)s1` (centres undefined): the inhibition in assay [1] was determined as 38.1%.

`Cc1ccc([C@@H]2c3[nH]c4ccccc4c3C[C@@H]3C(=O)N(C)CC(=O)N23)o1`: the inhibition in [1] came to 89.5%. For the same compound, the IC50 in assay [5] came out at 36.9 nM.

Turning to `CCc1ccc([C@H]2c3[nH]c4ccccc4c3C[C@@H]3C(=O)N(CC)C(=O)N23)s1`, the inhibition in [1] is 45.8%. In addition, the IC50 in [5] stood at 155 nM.

Consider `CCCc1ccc(C2c3[nH]c4ccccc4c3CCN2c2ccc(-c3ccccn3)cn2)s1` (centres undefined), for which, in [1], the inhibition was determined as 28%.

For `CCc1ccc(C2c3[nH]c4ccccc4c3CCN2C(=O)/C=C/c2ccc(C(=O)OC)cc2)s1` (centres undefined), in assay [1], the inhibition amounted to 43.9%.

`CN1CC(=O)N2[C@@H](c3ccco3)c3[nH]c4ccccc4c3C[C@@H]2C1=O`: the inhibition in [1] stood at 35.2%.

For the compound `CN1CC(=O)N2[C@@H](c3sccc3Br)c3[nH]c4ccccc4c3C[C@@H]2C1=O`, the inhibition in [1] was determined as 41.6%.

With `CCc1ccc(C(=O)c2[nH]c3ccccc3c2C[C@H]2NC(=O)N(CC)C2=O)s1`, in [1], the inhibition is 11.1%.

Consider `CCc1ccc([C@H]2c3[nH]c4ccccc4c3C[C@H]3C(=O)N(CC)C(=O)N23)s1`, for which, in [1], the inhibition was 44.1%. In addition, the IC50 in assay [5] worked out at 383 nM.

Regarding `Cc1cc(C2c3[nH]c4ccccc4c3CCN2c2ccc(-c3ccccn3)cn2)sc1C` (centres undefined), the inhibition in [1] is 21.2%.

Consider `CCc1ccc(C2c3[nH]c4ccccc4c3CCN2c2ccc(-c3ccccn3)cn2)o1` (centres undefined), for which the inhibition in [1] worked out at 39.2%.

On to `Cc1ccc([C@H]2c3[nH]c4ccccc4c3C[C@@H]3C(=O)N(C)CC(=O)N23)o1`, for which the inhibition in assay [1] is 40.5%.

For the compound `CCCCN1C(=O)[C@H]2Cc3c([nH]c4ccccc34)[C@H](c3ccc(CC)s3)N2C1=O`, the inhibition in [1] was 37.9%.

For the compound `Cc1cc(C(=O)c2[nH]c3ccccc3c2CCNc2ccc(-c3ccccn3)cn2)sc1C`, the inhibition in [1] worked out at 1.7%.

Take `CCN1C(=O)[C@@H]2Cc3c([nH]c4ccccc34)[C@H](c3sccc3C)N2C1=O`: the inhibition in assay [1] stood at 27.7%.

Regarding `CCc1ccc(C(=O)c2[nH]c3ccccc3c2C[C@H]2NC(=O)CN(C)C2=O)s1`, the inhibition in [1] came to 21.1%.

Take `CCCc1ccc(C(=O)c2[nH]c3ccccc3c2CCNc2ccc(-c3ccccn3)cn2)s1`: the inhibition in [1] is 18.3%.

For `CCNC(=O)N1[C@H](c2ccc(CC)s2)c2[nH]c3ccccc3c2C[C@@H]1C(=O)OC`, the inhibition in assay [1] turned out to be 41.3%.

`CCc1ccc(C2c3[nH]c4ccccc4c3CCN2c2ncc(-c3ccc(OC)c(OC)c3)cn2)o1` (centres undefined): in [1], the inhibition worked out at 47.6%. Also, the IC50 in assay [5] came to 177 nM.

Take `Cc1ccc(C(=O)c2[nH]c3ccccc3c2CCNc2ccc(-c3ccccn3)cn2)o1`: in [1], the inhibition is 23.7%.

For `COc1cccc2cc(C3c4[nH]c5ccccc5c4CCN3c3ccc(-c4ccccn4)cn3)oc12` (centres undefined), the inhibition in [1] worked out at 17.5%.

On to `CCc1ccc(C2c3[nH]c4ccccc4c3CCN2c2ncc(-c3ccc(OC)c(OC)c3)cn2)s1` (centres undefined), for which the inhibition in [1] is 27.6%.

`CCc1ccc([C@H]2c3[nH]c4ccccc4c3C[C@@H]3C(=O)N(C)CC(=O)N23)o1`: the inhibition in assay [1] is 39.1%.

As for `CN1CC(=O)N2[C@H](c3sccc3Br)c3[nH]c4ccccc4c3C[C@@H]2C1=O`, the inhibition in assay [1] worked out at 67.2%. For the same compound, in [5], the half-inhibitory concentration (IC50) is 80.2 nM.

For `CCc1ccc(C(=O)c2[nH]c3ccccc3c2CCNc2ccc(-c3ccccn3)cn2)o1`, the inhibition in assay [1] is 16.1%.

For `CCc1ccc([C@@H]2c3[nH]c4ccccc4c3C[C@H]3C(=O)N(C)CC(=O)N23)s1`, the inhibition in assay [1] is 72.7%. In assay [5], the IC50 was 61 nM.

For the compound `CCc1ccc([C@H]2c3[nH]c4ccccc4c3C[C@H]3C(=O)N(CC)C(=O)N23)o1`, the inhibition in [1] was determined as 62.2%. In addition, the IC50 in assay [5] worked out at 81.2 nM.

In the case of `CN1CC(=O)N2[C@H](c3ccco3)c3[nH]c4ccccc4c3C[C@@H]2C1=O`, in assay [1], the inhibition came out at 48.1%.

Regarding `Cc1ccc([C@H]2c3[nH]c4ccccc4c3C[C@@H]3C(=O)N(C)CC(=O)N23)s1`, the inhibition in [1] worked out at 40.2%.

In the case of `CCc1ccc([C@H]2c3[nH]c4ccccc4c3C[C@@H]3C(=O)N(C)CC(=O)N23)s1`, in assay [1], the inhibition is 38.8%.

Regarding `CCc1ccc([C@@H]2c3[nH]c4ccccc4c3C[C@H]3C(=O)N(C)CC(=O)N23)o1`, the inhibition in [1] came to 41.1%.

Take `CCc1ccc(C2c3[nH]c4ccccc4c3CCN2C(=O)/C=C/c2ccc(C(=O)O)cc2)s1` (centres undefined): the inhibition in [1] was 47.4%. In assay [5], the IC50 was found to be 235 nM.

As to `CCc1ccc(C2c3[nH]c4ccccc4c3CCN2C(=O)/C=C/c2cccc(Br)c2)s1` (centres undefined), the inhibition in assay [1] is 33.7%.

Regarding `COc1cccc2cc(C(=O)c3[nH]c4ccccc4c3CCNc3ccc(-c4ccccn4)cn3)oc12`, in assay [1], the inhibition worked out at 23.9%.
